Screens (PubChem BioAssay)
This is a sample that favours compounds with a hit; in the whole collection about 3.5% have one here.
Wnt act = activators of Wnt/beta-catenin signaling; Wnt/beta-catenin reporter cell assay, activator, plate reader; activation, % at 9.35 µM; 300,000 compounds, 1.2% hits; AID 743398; in the data active = activation above about 30%, passing the limit was not always enough; inconclusive = no clear call, values can overlap the other calls;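 also: 0% = neutral control wells and 100% = positive control wells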
ERAP1 inh = inhibitors of human ERAP1 aminopeptidase. AID 652197. inhibition, % at 10.7 µM. 340,000 compounds, 0.15% hits. recombinant ERAP1, Leu-AMC fluorescence, 60 min;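 active = mean replicate inhibition of at least 30%, or all replicates individually reaching that 30% level; inactive = mean below 30% and not every replicate reaching it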;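 also: 0% = neutral control wells and 100% = L-leucinethiol positive control wells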
Target sequence (Q9NZ08 whole entry, looked up): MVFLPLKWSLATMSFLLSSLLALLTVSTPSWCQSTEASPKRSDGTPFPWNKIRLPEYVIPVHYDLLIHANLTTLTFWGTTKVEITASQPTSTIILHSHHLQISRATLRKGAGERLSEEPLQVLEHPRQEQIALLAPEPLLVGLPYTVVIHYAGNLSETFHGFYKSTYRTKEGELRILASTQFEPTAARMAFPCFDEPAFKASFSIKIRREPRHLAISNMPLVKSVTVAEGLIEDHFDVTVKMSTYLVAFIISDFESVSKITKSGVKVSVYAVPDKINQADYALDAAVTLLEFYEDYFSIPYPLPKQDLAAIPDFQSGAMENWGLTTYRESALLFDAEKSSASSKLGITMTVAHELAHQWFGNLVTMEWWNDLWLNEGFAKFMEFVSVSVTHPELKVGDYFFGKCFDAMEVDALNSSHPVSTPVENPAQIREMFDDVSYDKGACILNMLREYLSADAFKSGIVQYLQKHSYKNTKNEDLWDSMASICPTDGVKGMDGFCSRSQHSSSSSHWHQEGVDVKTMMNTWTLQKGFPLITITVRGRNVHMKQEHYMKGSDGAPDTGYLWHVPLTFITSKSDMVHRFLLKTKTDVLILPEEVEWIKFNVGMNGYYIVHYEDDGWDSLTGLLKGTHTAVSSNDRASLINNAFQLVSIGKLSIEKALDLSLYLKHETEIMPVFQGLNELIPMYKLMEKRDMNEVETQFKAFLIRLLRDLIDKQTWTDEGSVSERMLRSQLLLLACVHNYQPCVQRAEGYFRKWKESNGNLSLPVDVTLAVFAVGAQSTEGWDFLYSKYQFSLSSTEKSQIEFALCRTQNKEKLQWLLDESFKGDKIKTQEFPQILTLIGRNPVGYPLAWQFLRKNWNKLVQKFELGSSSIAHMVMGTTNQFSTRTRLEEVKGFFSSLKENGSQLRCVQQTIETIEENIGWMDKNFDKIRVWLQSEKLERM
esBAF inh = inhibitors of esBAF chromatin remodeling in mouse ES cells. 350,000 compounds, 2% hits. Bmi1-luciferase knock-in reporter, 24 h; 100% = twice the neutral-well signal. reporter increase, % at 12.5 µM; in the data active = activation above about 40%; inconclusive = no clear call, values can overlap the other calls;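 also: 0% = median of the plate's neutral control wells and 100% = double that signal; a rise in the Bmi1 reporter signal indicates esBAF inhibition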
HIV Env fusion = inhibitors of HIV Env-mediated cell fusion; HeLa-JRFL Env/CEM21 cell fusion, luciferase; inhibition, % at 12.3 µM; 360,000 compounds, 1.1% hits; AID 651610;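 active = mean replicate inhibition score of at least 50 and every replicate individually at or above 50; inconclusive = only one of the two criteria met; inactive = mean below 50 and not all replicates reaching 50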;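 also: 0% = plate neutral controls and 100% = maraviroc near 300 nM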
MITF TRPM1 HTS = activators of MITF-driven TRPM1 promoter activity in SK-MEL-5 cells; SK-MEL-5 TRPM1-promoter luciferase, 24 h; % of positive control, neutral wells = 0; activation, % at 12.5 µM; 300,000 compounds, 0.75% hits; AID 588334;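 active = mean activation of at least 80% with every replicate also reaching 80%; inconclusive = mean reaches 80% but some replicate falls short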;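 also: 0% = neutral control wells and 100% = parthenolide positive control wells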
Cneo AK release = Cryptococcus neoformans lysis via adenylate kinase release; lysis activity, % at 15 µM; C. neoformans lysis, adenylate kinase release luminescence, 4 h; normalised: neutral wells 0, clomiphene wells 100; AID 651654; 360,000 compounds, 0.2% hits;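 active = mean lysis activity across replicates of at least 80%, whatever share of replicates individually reach that level; inactive = mean lysis activity below 80%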
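read-out = cell lysis signal | test system = log-phase Cryptococcus neoformans yeast cells | input = cells at 5 × 10^6 per mL | medium = fresh YPD growth medium | signal = luminescent adenylate kinase detection reagent | timing = 4 h at 37 °C static, read 1 h later | dosing = single dose | controls = Clomiphene as positive lysis control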
* = called active by the depositor; ? = inconclusive; nt = no result shown; ! = not confirmed by another sample; [ ] = another dose, or the depositor's remark.

SMILES | Wnt act | ERAP1 inh | esBAF inh | HIV Env fusion | MITF TRPM1 HTS | Cneo AK release
CCOc1ccccc1NC(=O)Nc1cccc(NC(C)=O)c1 | -3 | -1 | 6 | 32 | 23 | -2
COc1ccc(/C(C)=N/Nc2nncc3ccccc23)cc1 | 37* | -1 | -3 | -101 | 109* | -3
O=C(CSc1nc2ccccc2c(=O)[nH]1)Nc1cccc([N+](=O)[O-])c1 | -2 | 2 | -4 | 63* | 6 | 1
C[C@H]1CN([C@@H](C)CO)C(=O)c2cccc(NS(=O)(=O)c3cccs3)c2O[C@@H]1CN(C)C(=O)NC1CCCCC1 | nt | -1 | 1 | nt | nt | -4
Cc1ccc(S(=O)(=O)N(C)C[C@H]2Oc3ccc(NC(=O)C4CC4)cc3CC(=O)N([C@H](C)CO)C[C@@H]2C)cc1 | nt | -1 | -15 | nt | nt | 54
Cc1ccsc1C(=O)OCC(=O)c1ccc[nH]1 | 38* | 0 | 48* | nt | 109* | 2
CC(C)(C)n1nnnc1C(c1cccs1)N1CCCC2(CCCCC2)C1 (stereo unspecified) | -1 | 1 | -5 | nt | -1 | 0
O=C(NNC(=O)c1cc2cc(Br)ccc2oc1=O)c1ccc(O)cc1 | 1 | -2 | -7 | 11 | -3 | -1
C=CCOC(=O)C(=O)/C=C/c1ccc(OC)cc1 | nt | 0 | nt | 6[16.7 µM] | nt | 0
CCC(=O)N[C@H]1C=C[C@H](CC(=O)NCC2CCCCC2)O[C@@H]1CO | nt | 2 | -3 | 12[16.7 µM] | nt | 89*
O=C(C[C@H]1CC[C@H](NC(=O)Nc2ccc(C(F)(F)F)cc2)[C@H](CO)O1)NCc1cccc(F)c1 | nt | -3 | -5 | -2[16.7 µM] | nt | 91*
COc1ccc(/C=C/c2ccc3ccccc3[n+]2C)cc1OC | nt | nt | 55* | nt | 20 | -5
c1ccc(OCc2cc(-c3ccccc3)no2)cc1 | ? | 3 | nt | -74 | 71 | nt
CCOC(=O)c1sc(NC(=O)COc2ccc3c(c2)OCO3)nc1C | 1 | 1 | -10 | -18 | nt | 0
Nc1ccc(C#Cc2ccc3oc4ccccc4c(=O)c3c2)cc1 | 20 | 2 | 42* | -117 | 58 | -1
O=C(O)COc1ccccc1Cc1ccccc1 | 0 | nt | -6 | nt | 1 | -23
Cc1cc(-c2ccc3c(c2)COc2c4ccccc4nn2-3)on1 | 45* | nt | 6 | -277 | 64 | -2
COc1ccccc1-c1cnc2c(c1)C(=O)N([C@@H](C)CO)C[C@@H](C)[C@H](CN(C)C(=O)c1cccnc1)O2 | -2 | 4 | 0 | 16 | nt | 89*!
CC(C)(C)OC(=O)COc1ccc(/C=N/NC(=O)CN2CCCCC2)cc1 | 6 | 0 | 52* | -5 | 35 | 1
Cc1ccc(NC(=S)NC(=O)c2cccs2)cc1F | 3 | -3 | 81* | nt | 93* | 6
CCNC(=S)Nc1cc2oc3ccccc3c2cc1OC | 2 | -5 | 45* | -35 | 0 | 37
COc1cccc(-c2nnc(-c3ccc(C(F)(F)F)cc3)o2)c1 | 22 | nt | 55* | -80 | nt | -3
COCC(=O)N(C)C[C@H]1Oc2ncc(C#Cc3ccccc3)cc2C(=O)N([C@@H](C)CO)C[C@H]1C | nt | 2 | -7 | 11[16.7 µM] | nt | -2
O=C1COc2ccc(-c3csc(=Nc4ccc(OC(F)F)cc4)n3CC3CCCO3)cc2N1 (stereo unspecified) | nt | nt | -5 | 92* | -17 | 0
CCCOc1ccc(NC(=O)c2cc3cc(C)ccc3[nH]2)cc1 | 10 | 1 | 16 | -31 | 16 | -2
SMILES | Wnt act | ERAP1 inh | esBAF inh | HIV Env fusion | MITF TRPM1 HTS | Cneo AK release
O=C(C[C@H]1C=C[C@H](NC(=O)c2ccccc2)[C@@H](CO)O1)NCc1ccc(Oc2ccccc2)cc1 | nt | 2 | 3 | 31[16.7 µM] | nt | -6
CCCCN1C(=O)C(=O)N(c2ccccc2)C1=S | 1 | 2 | nt | -40 | 122* | nt
COc1cccc(-c2cnc3c(c2)C(=O)N([C@H](C)CO)C[C@@H](C)[C@H](CN(C)C(=O)CN(C)C)O3)c1 | nt | -4 | 0 | -22[16.7 µM] | nt | -9
COc1ccc2cc3c(N)nn(C(=O)c4ccc(F)cc4)c3nc2c1 | -3 | 4 | -11 | 63* | 8 | nt
CN(C)c1nc(OCCNC(=O)COc2ccc(Cl)cc2Cl)nc(N(C)C)n1 | -6 | nt | 0 | 44* | -22 | 6
CCOC(=O)N1CCN(C(=O)c2cc(COc3cccc(C(F)(F)F)c3)on2)CC1 | 21 | 0 | nt | -7 | 38 | 0
C/C(=N/O)c1no[n+]([O-])c1/C(C)=N\O | 38* | -1 | nt | 2 | nt | 1
S=C1Cc2ccccc2N1 | -18 | 4 | -45 | 73* | -90 | -2
CN1CCN(C(=O)C[C@H]2C[C@H]3c4cc(NC(=O)NC5CCCC5)ccc4O[C@H]3[C@@H](CO)O2)CC1 | nt | 1 | -2 | -12[16.7 µM] | nt | -60
Cc1ccc(S(=O)(=O)N[C@@H]2C=C[C@@H](CC(=O)NCc3ccc(Cl)c(Cl)c3)O[C@H]2CO)cc1 | nt | 0 | 8 | -10[16.7 µM] | nt | 3
CC(Nc1nc(-c2ccc(F)cc2)cs1)c1nc2cc(C(F)(F)F)ccc2n1CCCO (stereo unspecified) | -2 | 0 | -5 | 75* | -8 | 1
CO[C@H]1CN(C)C(=O)c2ccc(NS(C)(=O)=O)cc2OC[C@H](C)N(CC2CC2)C[C@@H]1C | nt | -3 | 0 | nt | nt | 10
Cc1c(CC(=O)N[C@@H](C)C(=O)O)c(=O)oc2cc3c(cc12)CCC(C)(C)O3 | 2 | 0 | -2 | 9 | 5 | 2
C[C@@H]1CCCCO[C@@H](CN(C)Cc2ccc(Cl)c(Cl)c2)[C@@H](C)CN([C@@H](C)CO)C(=O)c2cc(NC(=O)c3ccccc3)ccc2O1 | nt | -1 | 7 | -15[16.7 µM] | nt | -2
COc1ccc2oc(C(=O)Nc3ccccn3)c(C)c2c1 | 43* | 2 | -49 | -404 | -8 | -18
Cc1ccc(C(=O)Nc2ncc(Cc3ccc(F)cc3)s2)o1 | 65* | nt | -1 | -146 | 144* | -7
N#C[C@@H]1[C@H](c2ccccc2)[C@@H](CO)N1C(=O)Cc1ccccc1 | nt | -3 | 4 | 0[16.7 µM] | nt | 0
Cc1ccc(C(=O)CSc2nsc(C)c2C#N)cc1 | nt | nt | nt | nt | 69 | nt
CCOC(=O)C(CC(=O)c1ccccc1)CC(=O)c1ccccc1 | 6 | -2 | 57* | -41 | 87* | -2
CSc1ccccc1NC(=O)c1noc2c1CCC2 | -3 | nt | 48* | -67 | 19 | 0
CCCCNC(=O)C(=O)N/N=C/c1ccc(OCc2ccccc2)cc1 | -1 | -1 | nt | -7 | -13 | nt
COC(=O)c1cc(NC(=O)c2c(Cl)cnn2C)cc(C(=O)OC)c1 | -4 | 3 | nt | 11 | -4 | 4
C=CCN1C(=O)S/C(=C\c2ccc(N3CCOCC3)cc2C)C1=O | 39* | nt | 73* | -91 | nt | -2
CN1CCN(C(=O)C[C@H]2CC[C@@H]3[C@H](COC[C@@H](O)CN3C(=O)Nc3cc(Cl)cc(Cl)c3)O2)CC1 | nt | -1 | -7 | nt | nt | -3
COc1ccc(S(=O)(=O)N(C)C[C@H]2OCCCC[C@H](C)Oc3ccc(NC(=O)Nc4ccccc4)cc3C(=O)N([C@@H](C)CO)C[C@@H]2C)cc1 | nt | nt | -7 | -2[16.7 µM] | nt | -1
